Data as given in ChEMBL document CHEMBL1177728, “Discovery and optimization of boronic acid based inhibitors of autotaxin” (J Med Chem, 2010).

Key:
Autotaxin [1] = target: T1, Autotaxin (Homo sapiens, UniProt Q13822); assay: Inhibition of 6x-histidine-tagged human recombinant ATX expressed in HEK293 cells at 5 uM by CPF assay; assay type: cell-based
Summary of the method: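 FRET substrate CPF4 at 2 μM with purified His-tagged ATX (~40 nM), run as the bis-pNPP format (pH 7.8 Tris-buffered saline, BSA-FAF, 3 h at room temperature). Fluorescence excited at 355 nm, emission 460 and 520 nm. Inhibitor at 5 μM final.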

Autotaxin [2] = target: T1, Autotaxin; assay: Inhibition of 6x-histidine-tagged human recombinant ATX expressed in HEK293 cells using bisP-nitrophenyl phosphate as a substrate at 5 uM; assay type: cell-based
Summary of the method: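 bis-pNPP hydrolysis by purified His-tagged ATX (~40 nM) in Tris-buffered saline pH 7.8 with fatty-acid-free BSA 0.2 mg/mL. Bis-pNPP added as 2 mM stock, 3 h at room temperature. p-Nitrophenol read at 405 nm, corrected by 0 h absorbance. IC50 from 10 concentrations (0.025–100 μM); inhibition at 5 μM final; three independent experiments.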

Autotaxin [3] = target: T1, Autotaxin; assay: Inhibition of 6x-histidine-tagged human recombinant ATX expressed in HEK293 cells using bisP-nitrophenyl phosphate as a substrate; assay type: cell-based; details: read-out: IC50
Autotaxin [4] = target: T1, Autotaxin; assay: Inhibition of 6x-histidine-tagged human recombinant ATX expressed in HEK293 cells assessed as lysophosphatidulcholine release; assay type: cell-based
Summary of the method: (§1)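 LPC (18:1) choline release: ATX (~40 nM) secreted by transfected HEK293 cells into serum-free medium, TALON-purified, in 50 mM Tris-HCl pH 7.4 with 0.01% Triton X-100. Substrate added as 80 μM LPC with 10 mM MgCl2 and CaCl2, 3 h at 37 C.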

Autotaxin [5] = target: T1, Autotaxin; assay: Inhibition of 6x-histidine-tagged human recombinant ATX expressed in HEK293 cells assessed as residual enzyme activity by lysophosphatidulcholine release assay; assay type: cell-based
Summary of the method: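 Residual activity in the LPC (18:1) choline release assay with purified His-tagged ATX (~40 nM), pH 7.4 Tris with 0.01% Triton X-100, 3 h at 37 C. Inhibitor titrated at 10 concentrations, 0.01–30 μM. Choline detected at 405 nm via choline oxidase/HRP/ABTS.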

Autotaxin [6] = target: T1, Autotaxin; assay: Inhibition of 6x-histidine-tagged human recombinant ATX expressed in HEK293 cells assessed as residual activity using bisP-nitrophenyl phosphate as a substrate; values are per cent of control
Autotaxin [7] = target: T1, Autotaxin; assay: Inhibition of 6x-histidine-tagged human recombinant ATX expressed in HEK293 cells assessed as lysophosphatidulcholine release at 5 uM; assay type: cell-based
Summary of the method: as §1, with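 “C. Choline read at 405 nm by choline oxidase/HRP/ABTS with compound-absorbance correction. IC50 over 10 concentrations (0.01–30 μM); inhibition at 5 μM final.” for “C.”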

| SMILES | inhibition (Autotaxin [1]) | inhibition (Autotaxin [2]) | IC50 (Autotaxin [3]) | IC50 (Autotaxin [4]) | Activity (Autotaxin [5]) | residual activity (Autotaxin [6]) | inhibition (Autotaxin [7]) |
| --- | --- | --- | --- | --- | --- | --- | --- |
| Cn1c(=O)n(C)c2cc(/C=C3\SC(=O)N(Cc4ccccc4)C3=O)ccc21 | 55% | 75% | 111 nM |  |  |  |  |
| O=C(O)c1cccc(COc2ccc(/C=C3\SC(=O)N(Cc4ccc(F)cc4)C3=O)cc2)c1 |  |  |  | 1070 nM | 7% |  |  |
| O=C1S/C(=C\c2ccc(OCc3ccccc3)cc2)C(=O)N1Cc1ccccc1 |  |  | 2690 nM |  |  | 32% |  |
| COc1cc(/C=C2\SC(=O)N(Cc3ccc(Cl)cc3)C2=O)ccc1OCc1ccncc1 | 85% | 83% | 68 nM |  |  |  |  |
| CC(C)Cc1ccc(-c2n[nH]c3c2C(c2ccc(N(C)C)cc2)C(C#N)=C(N)O3)cc1 (centres undefined) | 77% | 87% | 46 nM |  |  |  |  |
| CCCCCCCC/C=C\CCCCCCCC(=O)OC[C@@H](O)COP(=O)(O)O | 67% | 80% |  |  |  | 39% |  |
| O=C1S/C(=C\c2ccc(OCc3ccccc3)cc2)C(=O)N1Cc1ccc(F)cc1 |  |  | 700 nM |  |  | 37% |  |
| O=C(CSc1nc2ccc(N3C(=O)c4ccccc4C3=O)cc2s1)Nc1cccc(Cl)c1 | 66% | 71% | 261 nM |  |  |  |  |
| O=C(O)c1ccc(COc2ccc(/C=C3\SC(=O)N(Cc4ccc(F)cc4)C3=O)cc2)cc1 |  |  |  | 1630 nM | 40% |  |  |

Second part, the molecule after the results:

| inhibition (Autotaxin [1]) | inhibition (Autotaxin [2]) | IC50 (Autotaxin [3]) | IC50 (Autotaxin [4]) | Activity (Autotaxin [5]) | residual activity (Autotaxin [6]) | inhibition (Autotaxin [7]) | SMILES |
| --- | --- | --- | --- | --- | --- | --- | --- |
|  |  | 442 nM | > 5000 nM | 56% | 33% |  | COc1cc(/C=C2\SC(=O)N(Cc3ccc([N+](=O)[O-])cc3)C2=O)ccc1OCc1ccc(C(=O)O)cc1 |
|  |  |  | 2050 nM | 42% |  |  | COc1cc(/C=C2\SC(=O)N(Cc3ccc(F)cc3)C2=O)ccc1OCc1cccc(C(=O)O)c1 |
| 85% | 91% | 56 nM | 2500 nM | 35% | 10% | 55% | COc1cc(/C=C2\SC(=O)N(Cc3ccc(F)cc3)C2=O)ccc1OCc1ccc(C(=O)O)cc1 |
|  |  | 18200 nM | 13600 nM | 27% | 33% |  | COc1cc(/C=C2\SC(=O)N(Cc3ccc(C(C)(C)C)cc3)C2=O)ccc1OCc1ccc(C(=O)O)cc1 |
| 89% | 92% | 161 nM |  |  |  |  | CCOc1cc(/C=C2\SC(=O)N(Cc3ccccc3)C2=O)ccc1OCc1ccc(C(=O)O)cc1 |
|  |  | 60900 nM |  |  | 31% |  | COC(=O)c1ccc(COc2ccc(/C=C3\SC(=O)N(Cc4ccc([N+](=O)[O-])cc4)C3=O)cc2OC)cc1 |
|  |  | 248 nM | 2900 nM | 29% | 9% |  | COc1cc(/C=C2\SC(=O)N(Cc3ccccc3)C2=O)ccc1OCc1ccc(C(=O)O)cc1 |
